In ChEMBL document CHEMBL1140880, “Arylphthalazines as potent, and orally bioavailable inhibitors of VEGFR-2” (Bioorg Med Chem, 2009):
≈ marks a conversion by molar mass, not a printed value.

How the values were obtained:
[1] = biological target: T1, Vascular endothelial growth factor receptor 2 (Homo sapiens, UniProt P35968); conditions: HEK293
[2] = AUC (0 to 24 hrs) in CD1 mouse at 30 mg/kg administered as 5% phosal solution; format: ADME, organism-based; parameters: time < 24 hr, dose 30 mg/kg; conditions: plasma
How it was run: (§1)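 Female CD-1 mice (n = 3) given 30 mg/kg orally in 5% phosal solution (dihydrochloride salt; target ca. 3 mg/mL, dosed at 10 mL/kg).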

[3] = biological target: Fibroblast growth factor receptor 1 (Homo sapiens) (UniProt P11362); test: Inhibition of FGFR1 at 10 uM
[4] = Inhibition of adenosine receptor at 10 uM
HUVEC = test: Inhibition of VEGF-stimulated HUVEC cell proliferation treated before 2 hrs of VEGF challenge assessed after 3 days by [3H]thymidine incorporation assay; format: functional; conditions: Homo sapiens, read-out: ED50 (the source's name)
How it was run: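 HUVEC seeded at 1 × 10^4 cells/well in EGM and allowed to adhere ≥4 h. Cells then quiesced 72 h in medium lacking EGF, VEGF and FGF with 1% FBS. Compound added for 2 h (0.1% DMSO), then stimulation with VEGF-165 (5 ng/well) for 3 days.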

[5] = biological target: Vascular endothelial growth factor receptor 3 (Homo sapiens) (UniProt P35916); test: Inhibition of VEGFR3 at 10 uM
[6] = Cmax in CD1 mouse at 30 mg/kg administered as 5% phosal solution after 24 hrs; format: ADME, organism-based; parameters: dose 30 mg/kg; conditions: in vivo
How it was run: as §1

[7] = Drug level in po dosed CD1 mouse administered as 5% phosal solution after 1 hr; format: ADME, organism-based; conditions: in vivo, read-out: Drug uptake
How it was run: (§2)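 Preliminary exposure study in female CD-1 mice dosed by oral route; vehicles included 5% phosal solution. Plasma analysed for compound at 1-h and 4-h timepoints.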

[8] = biological target: Voltage-gated inwardly rectifying potassium channel KCNH2 (Homo sapiens, UniProt Q12809); test: Inhibition of human ERG; conditions: read-out: ED50 (the source's name)
Cytochrome P450 3A4 = Cytochrome P450 3A4 (Homo sapiens, UniProt P08684); test: Inhibition of CYP3A4; format: ADME
[9] = biological target: Histamine H2 receptor (Homo sapiens) (UniProt P25021); test: Inhibition of histamine H2 receptor at 10 uM
[10] = Drug level in po dosed CD1 mouse administered as 5% phosal solution after 4 hrs; format: ADME, organism-based; conditions: in vivo, read-out: Drug uptake
How it was run: as §2

[11] = biological target: Sodium-dependent dopamine transporter (Homo sapiens) (UniProt Q01959); test: Inhibition of dopamine transporter at 10 uM
[12] = Solubility in deionized water; format: physicochemical
[13] = biological target: T1, Vascular endothelial growth factor receptor 2; test: Inhibition of VEGFR2 by HTRF method

Sequence of Fibroblast growth factor receptor 1 (Homo sapiens) (P11362 22-822 limits assumed): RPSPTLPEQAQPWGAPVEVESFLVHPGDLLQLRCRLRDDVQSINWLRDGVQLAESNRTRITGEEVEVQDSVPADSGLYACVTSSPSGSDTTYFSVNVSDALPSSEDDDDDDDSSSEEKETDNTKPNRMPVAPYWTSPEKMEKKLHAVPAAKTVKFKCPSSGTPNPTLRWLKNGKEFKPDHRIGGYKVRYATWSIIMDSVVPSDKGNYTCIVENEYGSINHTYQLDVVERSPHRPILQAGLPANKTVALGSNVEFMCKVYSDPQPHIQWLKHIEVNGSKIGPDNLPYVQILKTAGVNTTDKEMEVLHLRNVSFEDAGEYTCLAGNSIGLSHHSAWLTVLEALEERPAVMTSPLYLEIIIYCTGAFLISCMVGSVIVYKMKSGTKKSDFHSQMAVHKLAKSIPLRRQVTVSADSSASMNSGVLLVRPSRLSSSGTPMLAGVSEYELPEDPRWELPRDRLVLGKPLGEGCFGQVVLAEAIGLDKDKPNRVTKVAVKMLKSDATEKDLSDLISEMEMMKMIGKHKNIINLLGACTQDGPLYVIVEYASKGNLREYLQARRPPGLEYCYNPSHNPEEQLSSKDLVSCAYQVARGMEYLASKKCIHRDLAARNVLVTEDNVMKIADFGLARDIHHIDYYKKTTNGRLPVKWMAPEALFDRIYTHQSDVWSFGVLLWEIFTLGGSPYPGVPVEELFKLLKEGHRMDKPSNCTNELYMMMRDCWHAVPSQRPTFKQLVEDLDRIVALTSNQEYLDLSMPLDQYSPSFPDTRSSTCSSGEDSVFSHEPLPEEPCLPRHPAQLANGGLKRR
Sequence of Voltage-gated inwardly rectifying potassium channel KCNH2 (Q12809 whole entry): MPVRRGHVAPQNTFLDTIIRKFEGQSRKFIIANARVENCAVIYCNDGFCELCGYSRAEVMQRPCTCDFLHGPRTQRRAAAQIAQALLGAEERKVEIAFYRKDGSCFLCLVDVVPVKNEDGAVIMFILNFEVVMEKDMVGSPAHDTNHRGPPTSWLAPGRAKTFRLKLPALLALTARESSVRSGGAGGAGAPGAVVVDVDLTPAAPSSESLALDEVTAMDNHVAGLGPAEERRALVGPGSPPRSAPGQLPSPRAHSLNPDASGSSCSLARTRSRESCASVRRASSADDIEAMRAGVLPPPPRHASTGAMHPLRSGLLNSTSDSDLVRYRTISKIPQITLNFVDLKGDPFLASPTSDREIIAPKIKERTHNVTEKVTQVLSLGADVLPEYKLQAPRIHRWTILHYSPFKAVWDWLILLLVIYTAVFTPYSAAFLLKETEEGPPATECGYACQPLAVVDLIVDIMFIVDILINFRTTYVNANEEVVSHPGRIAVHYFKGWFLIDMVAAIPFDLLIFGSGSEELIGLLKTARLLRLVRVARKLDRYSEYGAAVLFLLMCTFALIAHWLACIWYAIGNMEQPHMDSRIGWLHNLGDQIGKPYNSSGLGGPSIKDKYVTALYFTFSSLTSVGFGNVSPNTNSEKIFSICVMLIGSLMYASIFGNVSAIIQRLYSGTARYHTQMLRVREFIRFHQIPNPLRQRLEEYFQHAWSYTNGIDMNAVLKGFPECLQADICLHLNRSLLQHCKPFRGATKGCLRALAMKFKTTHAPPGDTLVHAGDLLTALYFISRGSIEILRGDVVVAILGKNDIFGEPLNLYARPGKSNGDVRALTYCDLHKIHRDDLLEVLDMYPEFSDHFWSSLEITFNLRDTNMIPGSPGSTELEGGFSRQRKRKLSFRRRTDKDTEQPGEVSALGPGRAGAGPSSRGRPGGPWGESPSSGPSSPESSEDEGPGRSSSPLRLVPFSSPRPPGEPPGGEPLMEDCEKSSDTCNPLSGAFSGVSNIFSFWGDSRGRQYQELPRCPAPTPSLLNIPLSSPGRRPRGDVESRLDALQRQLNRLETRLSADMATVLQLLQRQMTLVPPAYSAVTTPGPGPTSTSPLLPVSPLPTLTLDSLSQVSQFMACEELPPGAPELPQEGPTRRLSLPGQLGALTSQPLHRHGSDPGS
Sequence of Cytochrome P450 3A4 (P08684 whole entry): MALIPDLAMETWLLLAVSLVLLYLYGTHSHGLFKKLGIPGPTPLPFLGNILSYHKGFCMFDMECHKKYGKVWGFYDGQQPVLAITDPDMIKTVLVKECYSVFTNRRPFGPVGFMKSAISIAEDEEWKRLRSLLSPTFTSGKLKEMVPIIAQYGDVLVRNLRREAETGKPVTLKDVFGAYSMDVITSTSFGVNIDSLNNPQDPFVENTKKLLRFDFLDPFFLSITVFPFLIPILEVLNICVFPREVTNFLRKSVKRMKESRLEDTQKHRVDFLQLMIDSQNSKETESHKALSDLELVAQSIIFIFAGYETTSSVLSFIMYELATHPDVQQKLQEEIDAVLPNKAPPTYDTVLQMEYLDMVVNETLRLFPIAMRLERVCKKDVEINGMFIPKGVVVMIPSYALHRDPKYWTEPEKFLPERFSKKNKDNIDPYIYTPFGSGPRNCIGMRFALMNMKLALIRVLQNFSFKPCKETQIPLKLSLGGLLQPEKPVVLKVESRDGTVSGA
Sequence of Histamine H2 receptor (Homo sapiens) (P25021 whole entry): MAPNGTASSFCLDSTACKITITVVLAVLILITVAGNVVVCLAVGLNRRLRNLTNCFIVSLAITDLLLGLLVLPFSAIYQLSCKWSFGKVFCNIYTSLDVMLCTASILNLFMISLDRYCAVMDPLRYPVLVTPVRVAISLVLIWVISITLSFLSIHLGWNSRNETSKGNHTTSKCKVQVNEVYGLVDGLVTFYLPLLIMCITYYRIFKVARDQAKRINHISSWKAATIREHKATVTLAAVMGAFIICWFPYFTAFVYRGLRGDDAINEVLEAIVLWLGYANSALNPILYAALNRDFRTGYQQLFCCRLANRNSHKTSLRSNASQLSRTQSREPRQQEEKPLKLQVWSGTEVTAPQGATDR
Sequence of Vascular endothelial growth factor receptor 3 (Homo sapiens) (P35916 whole entry): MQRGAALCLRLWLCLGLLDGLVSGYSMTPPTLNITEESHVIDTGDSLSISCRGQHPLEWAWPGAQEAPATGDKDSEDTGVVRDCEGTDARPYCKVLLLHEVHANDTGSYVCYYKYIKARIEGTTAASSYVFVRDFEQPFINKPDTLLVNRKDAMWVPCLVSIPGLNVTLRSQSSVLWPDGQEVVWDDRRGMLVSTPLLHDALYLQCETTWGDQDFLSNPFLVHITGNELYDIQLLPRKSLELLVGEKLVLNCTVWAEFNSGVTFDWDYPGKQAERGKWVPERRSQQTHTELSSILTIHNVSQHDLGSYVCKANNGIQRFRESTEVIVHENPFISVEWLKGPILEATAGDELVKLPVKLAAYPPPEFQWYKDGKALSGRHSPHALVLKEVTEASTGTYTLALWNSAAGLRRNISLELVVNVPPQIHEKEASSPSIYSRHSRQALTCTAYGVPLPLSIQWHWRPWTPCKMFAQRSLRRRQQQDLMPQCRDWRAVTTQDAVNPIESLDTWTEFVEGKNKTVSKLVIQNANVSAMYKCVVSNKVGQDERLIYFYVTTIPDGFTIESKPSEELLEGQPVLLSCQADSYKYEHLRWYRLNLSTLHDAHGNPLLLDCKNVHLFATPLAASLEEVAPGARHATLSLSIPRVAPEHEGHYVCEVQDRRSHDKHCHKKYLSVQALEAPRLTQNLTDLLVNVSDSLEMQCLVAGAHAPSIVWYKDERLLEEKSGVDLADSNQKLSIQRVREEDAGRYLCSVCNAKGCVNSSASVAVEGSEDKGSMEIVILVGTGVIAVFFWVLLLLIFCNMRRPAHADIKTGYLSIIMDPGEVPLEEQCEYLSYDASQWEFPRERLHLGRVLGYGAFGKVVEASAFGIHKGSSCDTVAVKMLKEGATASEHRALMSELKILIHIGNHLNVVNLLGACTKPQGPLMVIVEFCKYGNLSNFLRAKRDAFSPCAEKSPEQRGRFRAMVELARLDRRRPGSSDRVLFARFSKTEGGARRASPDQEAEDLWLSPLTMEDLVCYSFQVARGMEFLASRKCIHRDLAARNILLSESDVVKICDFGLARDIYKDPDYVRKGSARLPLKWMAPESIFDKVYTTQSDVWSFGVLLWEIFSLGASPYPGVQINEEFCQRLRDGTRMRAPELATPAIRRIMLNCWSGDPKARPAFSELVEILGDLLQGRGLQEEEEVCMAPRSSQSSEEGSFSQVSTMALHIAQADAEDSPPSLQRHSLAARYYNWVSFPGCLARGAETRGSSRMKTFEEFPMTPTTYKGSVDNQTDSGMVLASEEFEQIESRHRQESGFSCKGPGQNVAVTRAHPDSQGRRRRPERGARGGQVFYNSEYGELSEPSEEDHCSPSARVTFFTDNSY
Sequence of Sodium-dependent dopamine transporter (Homo sapiens) (Q01959 whole entry): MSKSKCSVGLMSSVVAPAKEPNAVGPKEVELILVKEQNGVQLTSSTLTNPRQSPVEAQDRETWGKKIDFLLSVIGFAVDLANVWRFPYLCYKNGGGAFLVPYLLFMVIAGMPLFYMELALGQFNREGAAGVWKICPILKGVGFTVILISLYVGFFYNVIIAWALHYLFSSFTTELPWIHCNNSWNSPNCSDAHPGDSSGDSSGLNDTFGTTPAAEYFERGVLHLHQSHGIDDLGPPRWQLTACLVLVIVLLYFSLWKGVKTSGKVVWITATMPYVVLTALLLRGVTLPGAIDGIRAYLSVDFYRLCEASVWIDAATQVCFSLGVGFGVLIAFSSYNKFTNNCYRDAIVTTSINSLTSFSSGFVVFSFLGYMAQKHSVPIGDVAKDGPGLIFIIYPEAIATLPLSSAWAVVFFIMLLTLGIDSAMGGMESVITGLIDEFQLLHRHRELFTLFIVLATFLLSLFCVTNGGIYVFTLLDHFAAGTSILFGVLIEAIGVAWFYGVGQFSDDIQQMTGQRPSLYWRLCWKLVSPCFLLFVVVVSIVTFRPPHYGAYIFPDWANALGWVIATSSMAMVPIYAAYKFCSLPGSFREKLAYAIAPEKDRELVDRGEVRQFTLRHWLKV

For `COc1ccc(Nc2nnc(-c3ccc(C(N)=O)cc3)c3ccccc23)cc1`, which ED50 [1] is on record?
The ED50 was > 10000 nM.

Which results are given for `Clc1ccc(Nc2nnc(-c3cccc4cnccc34)c3ccccc23)cc1`?
AUC(0-t) at 24 h [2]: 891 µM·h; inhibition [3]: 38%; inhibition [4]: 65%; EC50 (HUVEC): 210 nM; ED50 [1]: 10 nM; inhibition [5]: 33%; Cmax [6]: 25.9 µM; concentration at 1 h [7]: 22.7 µM; IC50 [8]: 3000 nM; Activity (Cytochrome P450 3A4): Not Active; inhibition [9]: 54%; concentration at 4 h [10]: 18.8 µM; inhibition [11]: 77%; solubility [12]: 1000 µg/mL (≈ 2610 µM)

Which EC50 (HUVEC) does the source give for `COc1cc2c(Oc3ccc4[nH]c(C)cc4c3F)ncnc2cc1OCCCN1CCCC1` [CEDIRANIB] here?
Its EC50 is 12 nM.

Which EC50 (HUVEC) does the source give for `COc1cc2/c(=N/c3ccc(Br)cc3F)nc[nH]c2cc1OCC1CCN(C)CC1` [VANDETANIB] here?
Its EC50 is 280 nM.

With `CNS(=O)(=O)c1ccc(Nc2nnc(-c3ccc(C(N)=O)cc3)c3ccccc23)cc1` as the molecule, how does the IC50 [13] read?
The IC50 was > 10000 nM.

With `NC(=O)c1ccc(-c2nnc(Nc3ccc(Oc4ccccc4)cc3)c3ccccc23)cc1` as the molecule, how does the IC50 [13] read?
Its IC50 is > 10000 nM.

For `CC(C)(C)c1ccc(Nc2nnc(-c3ccc(C(N)=O)cc3)c3ccccc23)cc1`, which EC50 (HUVEC) is on record?
The EC50 was 250 nM.
